The term inhibition denotes the percentage by which the read-out fell short of the control. Broadly, the IC50 is the concentration needed to halve the response being measured. The low end stands for greater potency in that assay, the high end for weaker potency in that assay.

This note sets out measurements from ChEMBL document CHEMBL3612064, “Oxidative Reactivities of 2-Furylquinolines: Ubiquitous Scaffolds in Common High-Throughput Screening Libraries” (J Med Chem, 2015).

Where “and” joins values, the source holds several entries; their conditions need not be identical. Equal values may be shown once. Calls of active or inactive are those of the source. The rule behind the calls is not given here.

A short description of series [1]: Stability in DMSO solution assessed as parent compound remaining at 10 mM incubated for 38 days exposed to laboratory air by HPLC method.
Series [2] addresses T1, DNA dC->dU-editing enzyme APOBEC-3G (Homo sapiens, UniProt Q9HC16). Description: Inhibition of APOBEC3G (unknown origin) assessed as remaining enzyme activity at 200 uM using ssDNA oligomer 5'-6-FAM-AAA-TAT-TCC-CTA-ATA-GAT-AAT-GTG-A-TAMRA-3' by fluorescence-based deamination assay. The gist of the method:
(§1)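 Recombinant A3G was expressed and purified. A freshly prepared DMSO stock (day 0) was tested in dose response up to 200 μM. The read-out was the fluorescence-based ssDNA C-to-U deamination assay with a 5'-6-FAM/3'-TAMRA oligo, detected after uracil DNA glycosylase processing. Performed in triplicate, mean ± SD.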

A short description of series [3]: Drug metabolism assessed as compound formation using compound-1 by LC-MS method. In kind it is physicochemical. The essentials:
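10 mM DMSO stocks were gently shaken at 25 °C open to air and analysed on day 38 by LC-MS. The LC-MS used a C18 column (0.5 × 150 mm, 5 μm) at 15 μL/min with trifluoroacetic and formic acid modifiers, and an ion-trap MS in positive-ion mode. Decomposition products were scored as detected or not detected.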

Series [4] is described as follows: Drug metabolism assessed as oxidative compound decompostion after irradiation with visible light under oxygen-saturated environment in presence of rose bengal photosensitizer using compound-1 by LC/MS method. In kind it is physicochemical.
Series [5] can be described thus: Drug level assessed as compound formation using compound-1 in DMSO incubated for 16 months by LC-MS method. The format is physicochemical. The conditions noted are these: 11688 h.
Series [6] can be described thus: Drug level assessed as compound formation using compound-1 in DMSO incubated for 16 months by IR method. In kind it is physicochemical. The conditions noted are these: 11688 h.
The nature of series [7]: Drug metabolism in DMSO solution assessed as compound formation incubated for 38 days exposed to laboratory air by LC/MS method. The settings on record: 912 h. In kind it is physicochemical.
In series [8] the target is T1, DNA dC->dU-editing enzyme APOBEC-3G. As to the kind of experiment: Inhibition of APOBEC3G (unknown origin) assessed as reduction enzyme efficiency at 200 uM using ssDNA oligomer 5'-6-FAM-AAA-TAT-TCC-CTA-ATA-GAT-AAT-GTG-A-TAMRA-3' by fluorescence-based deamination assay. The gist of the method:
as §1

Series [9] in a line: Drug level assessed as compound formation using compound-1 in DMSO incubated for 16 months by 1H and 13C NMR method. In kind it is physicochemical. The settings on record: 11688 h.
Series [10] in a line: Drug metabolism assessed as formation of oxidative decomposition products by LC-MS method. In kind it is physicochemical.
The target of series [11] is T1, DNA dC->dU-editing enzyme APOBEC-3G. As to the kind of experiment: Inhibition of APOBEC3G (unknown origin) assessed as remaining enzyme activity at 200 uM incubated for 21 days using ssDNA oligomer 5'-6-FAM-AAA-TAT-TCC-CTA-ATA-GAT-AAT-GTG-A-TAMRA-3' by fluorescence-based deamination assay. The essentials: (§2)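 A DMSO stock of the compound was aged in a closed microcentrifuge tube at 20-22 °C on the bench. The same stock was re-tested against recombinant A3G in dose response up to 200 μM at days 3, 21, 38 and 72. The assay was the fluorescence-based C-to-U deamination assay on a 6-FAM/TAMRA ssDNA oligo, with uracil DNA glycosylase in the read-out. Triplicates, mean ± SD.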

Series [12] shares this target. Description: Inhibition of APOBEC3G (unknown origin) assessed as remaining enzyme activity at 200 uM incubated for […] using ssDNA oligomer 5'-6-FAM-AAA-TAT-TCC-CTA-ATA-GAT-AAT-GTG-A-TAMRA-3' by fluorescence-based deamination assay.
Series [13] has the same target. Description: Inhibition of APOBEC3G (unknown origin) assessed as remaining enzyme activity at 200 uM incubated for 38 days using ssDNA oligomer 5'-6-FAM-AAA-TAT-TCC-CTA-ATA-GAT-AAT-GTG-A-TAMRA-3' by fluorescence-based deamination assay. The gist of the method: as §2
The nature of series [14]: Drug metabolism assessed as oxidative compound decompostion after irradiation with visible light under oxygen-saturated environment using [18]O2 in presence of rose bengal photosensitizer using by LC/MS method. The format is physicochemical.
For series [15], the target named is T1, DNA dC->dU-editing enzyme APOBEC-3G. Description: Inhibition of APOBEC3G (unknown origin) up to 200 uM incubated for 3 to 72 days using ssDNA oligomer 5'-6-FAM-AAA-TAT-TCC-CTA-ATA-GAT-AAT-GTG-A-TAMRA-3' by fluorescence-based deamination assay. The conditions noted are these: TDE = time-dependent effect. The essentials:
as §2

Series [16] has the same target. Description: Inhibition of APOBEC3G (unknown origin) fluorescence-based ssDNA C-to-U deaminase assay.
For series [17] the target is unchanged. Description: Inhibition of APOBEC3G (unknown origin) assessed as remaining enzyme activity at 200 uM incubated for 3 days using ssDNA oligomer 5'-6-FAM-AAA-TAT-TCC-CTA-ATA-GAT-AAT-GTG-A-TAMRA-3' by fluorescence-based deamination assay. The essentials: as §2
The target is the same in series [18]. Description: Inhibition of APOBEC3G (unknown origin) up to 200 uM using ssDNA oligomer 5'-6-FAM-AAA-TAT-TCC-CTA-ATA-GAT-AAT-GTG-A-TAMRA-3' by fluorescence-based deamination assay. The gist of the method:
as §1

The target of series [19] is DNA dC->dU-editing enzyme APOBEC-3A (Homo sapiens, UniProt P31941). As to the kind of experiment: Inhibition of APOBEC3A (unknown origin) by fluorescence-based ssDNA C-to-U deaminase assay. The essentials:
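Recombinant purified A3A was tested in dose-response up to 200 μM, with compound from DMSO stock. C-to-U deamination was read by fluorescence from the 6-FAM/TAMRA-labelled probe in a coupled uracil DNA glycosylase step, and IC50 was taken from the dose-response curve.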

Series [20] in a line: Toxicity against HEK293T cells assessed as cell viability at 50 uM incubated for 5 days. In kind it is cell-based, HEK-293T. The conditions noted are these: human, read-out: Activity.
For series [21], the target named is T1, DNA dC->dU-editing enzyme APOBEC-3G. As to the kind of experiment: Inhibition of APOBEC3G (unknown origin) using ssDNA oligomer 5'-6-FAM-AAA-TAT-TCC-CTA-ATA-GAT-AAT-GTG-A-TAMRA-3' by fluorescence-based deamination assay. The gist of the method: as §1

T1 sequence (Q9HC16 whole entry): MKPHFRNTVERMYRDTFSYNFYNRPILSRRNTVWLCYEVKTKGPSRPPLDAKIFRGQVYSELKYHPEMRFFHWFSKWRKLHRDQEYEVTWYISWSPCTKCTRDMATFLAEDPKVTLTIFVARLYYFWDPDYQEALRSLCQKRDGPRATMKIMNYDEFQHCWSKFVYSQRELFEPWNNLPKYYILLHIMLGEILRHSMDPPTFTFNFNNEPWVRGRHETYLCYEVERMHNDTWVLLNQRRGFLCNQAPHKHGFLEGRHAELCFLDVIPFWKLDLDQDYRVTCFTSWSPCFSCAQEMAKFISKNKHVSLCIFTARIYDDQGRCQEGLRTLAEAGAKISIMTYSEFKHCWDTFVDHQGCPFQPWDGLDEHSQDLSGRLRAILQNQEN
DNA dC->dU-editing enzyme APOBEC-3A, sequence (P31941 whole entry): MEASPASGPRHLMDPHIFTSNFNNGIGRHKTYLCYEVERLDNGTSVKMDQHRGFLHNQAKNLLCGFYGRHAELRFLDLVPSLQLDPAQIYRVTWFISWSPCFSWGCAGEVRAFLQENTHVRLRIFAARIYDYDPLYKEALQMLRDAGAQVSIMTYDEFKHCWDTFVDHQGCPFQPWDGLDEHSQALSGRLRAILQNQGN

For `O=C(O)c1cc(-c2ccco2)cc2ccccc12`, the fraction remaining at 912 h, 10000 µM in [1] was determined as 89%. With `Nc1nnc(-c2ccncc2)s1`, the inhibition result in [2] was “inactive”.

As to `Cc1ccc(-c2cc(C(=O)N3CCN(S(C)(=O)=O)CC3)c3ccccc3n2)o1`, the fraction remaining at 912 h, 10000 µM in series [1] came to 26%. Still for that read-out and setting: with `Cc1ccc(-c2cc(C(=O)O)ccn2)o1` the figure was 85%; with `COC(=O)c1cc(NC(=O)c2cc(-c3ccc(C)o3)nc3ccccc23)cc(C(=O)OC)c1`, 19%. For `CC1(O)C=CC(OO)(c2cc(C(=O)Nc3nnc(-c4ccncc4)s3)c3ccccc3n2)O1` (configuration not stated), the Drug metabolism result in series [3] and in series [4] was “metabolite_detected” throughout. Further, the inhibition entry in [2] was “inactive”. With `Cc1ccc(-c2cc(C(=O)NCc3ccc4c(c3)OCO4)c3ccccc3n2)o1`, the share remaining at 912 h, 10000 µM in series [1] is 56%. The same measure, in the same setting: under `Cc1ccc(-c2cc(C(=O)O)c3ccccc3n2)o1` stands 83%; under `O=C(Nc1nnc(-c2ccncc2)s1)c1cc(-c2ccco2)cc2ccccc12`, 0%. Take `O=C(Nc1nnc(-c2ccncc2)s1)c1cc(=O)[nH]c2ccccc12`: the Drug metabolism result in series [5], in series [6], in [7], in series [9], in series [10] and in series [4] was “metabolite_detected” in each case. Also, the Activity in series [2] amounted to 83%. Further, in series [8], the inhibition was found to be 50%. As to `Cc1ccc(-c2cc(C(=O)NC(C)C3CCCO3)c3ccccc3n2)o1` (configuration not stated), in [1], the fraction remaining at 912 h, 10000 µM came out at 55%. Same read-out and setting: under `Cc1ccc(-c2cc(C(=O)O)c3ccccc3c2)o1` stands 82%; under `O=C(Nc1nnc(-c2ccncc2)s1)c1ccnc(-c2ccco2)c1`, 90%.

`Cc1ccc(-c2cc(C(=O)Nc3nnc(-c4ccncc4)s3)c3ccccc3n2)o1`: the Activity in series [11] was found to be 55%; in [12], 29%; in series [13], 29%; in [17], 82%. Moreover, the amount remaining at 912 h, 10000 µM in series [1] turned out to be 6%. For the same molecule, the Drug metabolism entry in series [14] was “metabolite_detected”. The inhibition result in series [15] was “tde”. Moreover, the concentration for half-maximal inhibition (IC50) in [16] is 10.8 µM and 50.3 µM; in series [19], 2.8 µM and 9.8 µM. For the same molecule, the inhibition entry in series [18] was “inactive”. For the same molecule, the viability at 120 h, 50 µM in [20] was above 85%.

Regarding `O=C(NNC(=O)c1cc(-c2ccco2)nc2ccccc12)NC1CCCCC1`, in series [1], the fraction remaining at 912 h, 10000 µM is 64%. For `CC1(OO)C=CC(O)(c2cc(C(=O)Nc3nnc(-c4ccncc4)s3)c3ccccc3n2)O1` (configuration not stated), the Drug metabolism result in [3] and in [4] was “metabolite_detected” in each case. In series [2], the inhibition result is “inactive”. As for `Cc1cccc(NC(=O)c2cc(-c3ccc(C)o3)nc3ccccc23)n1`, in [1], the share remaining at 912 h, 10000 µM was found to be 73%. Regarding `CC(=O)/C=C\C(=O)c1cc(C(=O)Nc2nnc(-c3ccncc3)s2)c2ccccc2n1`, the Drug metabolism entry in series [3], in [7] and in [4] was “metabolite_detected” throughout. This molecule had an IC50 in series [21] of 20 µM. As for `Cc1ccc(-c2cc(C(=O)NC3CCCCC3)c3ccccc3n2)o1`, the amount remaining at 912 h, 10000 µM in series [1] is 54%.

For `O=C(O)c1cc(C(=O)Nc2nnc(-c3ccncc3)s2)c2ccccc2n1`, the Drug metabolism result in [3], in [7] and in series [4] was “metabolite_detected” in each case. Moreover, the Activity in [2] stood at 43%. Take `Cc1ccc(-c2ccc3ccccc3n2)o1`: the fraction remaining at 912 h, 10000 µM in series [1] came out at 102%. As to `O=C(O)/C=C\C(=O)c1cc(C(=O)Nc2nnc(-c3ccncc3)s2)c2ccccc2n1`, the Drug metabolism entry in series [7] is “metabolite_detected”. In the case of `Cc1ccc(-c2cc(C(=O)Nc3nnc(-c4ccncc4)s3)c3ccccc3c2)o1`, the amount remaining at 912 h, 10000 µM in series [1] came to 25%.

As to `COc1ccc(CCNC(=O)c2cc(-c3ccc(C)o3)nc3ccccc23)cc1`, the share remaining at 912 h, 10000 µM in [1] came out at 84%. Consider `Cc1ccc(-c2cc(C(=O)Nc3nnc(-c4ccncc4)s3)ccn2)o1`, for which the share remaining at 912 h, 10000 µM in series [1] came to 34%.

As for `O=CCC(=O)c1cc(C(=O)Nc2nnc(-c3ccncc3)s2)c2ccccc2n1`, in series [7], the Drug metabolism entry is given as “metabolite_detected”.

For the molecule `O=C(Nc1nnc(-c2ccncc2)s1)c1cc(-c2ccco2)nc2ccccc12`, the share remaining at 912 h, 10000 µM in [1] came out at 101%. Same read-out and setting: under `O=C(O)c1cc(-c2ccco2)nc2ccccc12` stands 69%. As to `O=C(O)c1ccnc(-c2ccco2)c1`, the share remaining at 912 h, 10000 µM in [1] came out at 92%. Still for that read-out and setting: under `c1coc(-c2ccc3ccccc3n2)c1` stands 117%.
